Measurements as given in ChEMBL document CHEMBL4400581, “First Example of Catalytic Synthesis of Difurazanohexahydrohexaazapyrenes and in Vitro Study of Their Antitumor Activity” (2019).

Key:
[1] = test system: HeLa; assay: Cytotoxicity against human HeLa cells by MTT assay; type: functional
In short: (§1)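 Cytotoxicity was measured by MTT assay across a range of concentrations in human tumour lines, with etoposide as the reference drug. Results are expressed as CC50.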

[2] = test system: U-937; assay: Cytotoxicity against human U937 cells by MTT assay; type: functional; in short: as §1
[3] = test system: K562; assay: Cytotoxicity against human K562 cells by MTT assay; type: functional; in short: as §1
[4] = test system: Jurkat; assay: Cytotoxicity against human Jurkat cells by MTT assay; type: functional; in short: as §1
[5] = test system: U-937; assay: Cell cycle arrest in human U937 cells assessed as accumulation at G1 phase at 0.05 uM measured after 24 hrs by propidium iodide staining based assay (reference value: 41.98%); type: functional
In short: (§2)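 U937 cells were exposed to the test agent at 0.2, 0.1, 0.05 or 0.025 μM for 24 h alongside an untreated control. DNA content was measured by propidium iodide staining and flow cytometry, giving the G0/G1, S and G2+M fractions and the hypodiploid pre-G0 (sub-G1) population. Values are means ± SD of three independent experiments, compared with control (p < 0.05, p < 0.01).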

[6] = test system: U-937; assay: Induction of apoptosis in human U937 cells assessed as live cells at 0.05 uM measured after 24 hrs by Annexin alexa fluor 488/7AAD staining based flow cytometry (reference value: 98.31%); type: functional
[7] = test system: U-937; assay: Induction of apoptosis in human U937 cells assessed as late apoptotic cells at 0.025 uM measured after 24 hrs by Annexin alexa fluor 488/7AAD staining based flow cytometry (reference value: 0.05%); type: functional
[8] = test system: U-937; assay: Induction of apoptosis in human U937 cells assessed as early apoptotic cells at 0.2 uM measured after 24 hrs by Annexin alexa fluor 488/7AAD staining based flow cytometry (reference value: 1.45%); type: functional
[9] = test system: U-937; assay: Cell cycle arrest in human U937 cells assessed as accumulation at G2/G1 phase at 0.2 uM measured after 24 hrs by propidium iodide staining based assay (reference value: 1.98%); type: functional
[10] = test system: U-937; assay: Cell cycle arrest in human U937 cells assessed as accumulation at G1 phase at 0.2 uM measured after 24 hrs by propidium iodide staining based assay (reference value: 41.98%); type: functional; in short: as §2
[11] = test system: U-937; assay: Cell cycle arrest in human U937 cells assessed as accumulation at G2 phase at 0.025 uM measured after 24 hrs by propidium iodide staining based assay (reference value: 10.7%); type: functional; in short: as §2
[12] = test system: U-937; assay: Induction of apoptosis in human U937 cells measured after 24 hrs by Annexin alexa fluor 488/7AAD staining based flow cytometry; type: functional, cell-based
In short: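 Treated U937 cells were stained with annexin V Alexa Fluor 488 and 7AAD. Fluorescence intensity was read by flow cytometry, with etoposide run as the reference drug.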

[13] = test system: U-937; assay: Induction of apoptosis in human U937 cells assessed as necrotic cells at 0.05 uM measured after 24 hrs by Annexin alexa fluor 488/7AAD staining based flow cytometry (reference value: 0.19%); type: functional
[14] = test system: U-937; assay: Induction of apoptosis in human U937 cells assessed as late apoptotic cells at 0.1 uM measured after 24 hrs by Annexin alexa fluor 488/7AAD staining based flow cytometry (reference value: 0.05%); type: functional
[15] = test system: U-937; assay: Cell cycle arrest in human U937 cells assessed as accumulation at G2/G1 phase at 0.025 uM measured after 24 hrs by propidium iodide staining based assay (reference value: 1.98%); type: functional
[16] = test system: U-937; assay: Cell cycle arrest in human U937 cells assessed as accumulation at G2/G1 phase at 0.05 uM measured after 24 hrs by propidium iodide staining based assay (reference value: 1.98%); type: functional
[17] = test system: U-937; assay: Induction of apoptosis in human U937 cells assessed as necrotic cells at 0.2 uM measured after 24 hrs by Annexin alexa fluor 488/7AAD staining based flow cytometry (reference value: 0.19%); type: functional
[18] = test system: U-937; assay: Cell cycle arrest in human U937 cells assessed as accumulation at G1 phase at 0.1 uM measured after 24 hrs by propidium iodide staining based assay (reference value: 41.98%); type: functional; in short: as §2
[19] = test system: U-937; assay: Cell cycle arrest in human U937 cells assessed as accumulation at S phase at 0.1 uM measured after 24 hrs by propidium iodide staining based assay (reference value: 45.88%); type: functional; in short: as §2
[20] = test system: U-937; assay: Cell cycle arrest in human U937 cells assessed as accumulation at sub-G1 phase at 0.2 uM measured after 24 hrs by propidium iodide staining based assay (reference value: 0.01%); type: functional; in short: as §2
[21] = test system: U-937; assay: Induction of apoptosis in human U937 cells assessed as necrotic cells at 0.025 uM measured after 24 hrs by Annexin alexa fluor 488/7AAD staining based flow cytometry (reference value: 0.19%); type: functional
[22] = test system: U-937; assay: Induction of apoptosis in human U937 cells assessed as live cells at 0.1 uM measured after 24 hrs by Annexin alexa fluor 488/7AAD staining based flow cytometry (reference value: 98.31%); type: functional
[23] = test system: U-937; assay: Cell cycle arrest in human U937 cells assessed as accumulation at G2 phase at 0.1 uM measured after 24 hrs by propidium iodide staining based assay (reference value: 10.7%); type: functional; in short: as §2
[24] = test system: U-937; assay: Cell cycle arrest in human U937 cells assessed as accumulation at sub-G1 phase at 0.1 uM measured after 24 hrs by propidium iodide staining based assay (reference value: 0.01%); type: functional; in short: as §2
[25] = test system: U-937; assay: Induction of apoptosis in human U937 cells assessed as late apoptotic cells at 0.2 uM measured after 24 hrs by Annexin alexa fluor 488/7AAD staining based flow cytometry (reference value: 0.05%); type: functional
[26] = test system: U-937; assay: Cell cycle arrest in human U937 cells assessed as accumulation at super-G2 phase at 0.1 uM measured after 24 hrs by propidium iodide staining based assay (reference value: 0.45%); type: functional
[27] = test system: U-937; assay: Cell cycle arrest in human U937 cells assessed as accumulation at super-G2 phase at 0.2 uM measured after 24 hrs by propidium iodide staining based assay (reference value: 0.45%); type: functional
[28] = test system: U-937; assay: Cell cycle arrest in human U937 cells assessed as accumulation at S phase at 0.025 uM measured after 24 hrs by propidium iodide staining based assay (reference value: 45.88%); type: functional; in short: as §2
[29] = test system: U-937; assay: Cell cycle arrest in human U937 cells assessed as accumulation at G2 phase at 0.2 uM measured after 24 hrs by propidium iodide staining based assay (reference value: 10.7%); type: functional; in short: as §2
[30] = test system: U-937; assay: Cell cycle arrest in human U937 cells assessed as accumulation at G2 phase at 0.05 uM measured after 24 hrs by propidium iodide staining based assay (reference value: 10.7%); type: functional; in short: as §2
[31] = test system: U-937; assay: Cell cycle arrest in human U937 cells assessed as accumulation at S phase at 0.05 uM measured after 24 hrs by propidium iodide staining based assay (reference value: 45.88%); type: functional; in short: as §2
[32] = test system: U-937; assay: Induction of apoptosis in human U937 cells assessed as necrotic cells at 0.1 uM measured after 24 hrs by Annexin alexa fluor 488/7AAD staining based flow cytometry (reference value: 0.19%); type: functional
[33] = test system: U-937; assay: Induction of apoptosis in human U937 cells assessed as early apoptotic cells at 0.05 uM measured after 24 hrs by Annexin alexa fluor 488/7AAD staining based flow cytometry (reference value: 1.45%); type: functional
[34] = test system: U-937; assay: Induction of apoptosis in human U937 cells assessed as live cells at 0.025 uM measured after 24 hrs by Annexin alexa fluor 488/7AAD staining based flow cytometry (reference value: 98.31%); type: functional
[35] = test system: U-937; assay: Induction of apoptosis in human U937 cells assessed as early apoptotic cells at 0.025 uM measured after 24 hrs by Annexin alexa fluor 488/7AAD staining based flow cytometry (reference value: 1.45%); type: functional
[36] = test system: U-937; assay: Cell cycle arrest in human U937 cells assessed as accumulation at G2/G1 phase at 0.1 uM measured after 24 hrs by propidium iodide staining based assay (reference value: 1.98%); type: functional
[37] = test system: U-937; assay: Cell cycle arrest in human U937 cells assessed as accumulation at super-G2 phase at 0.025 uM measured after 24 hrs by propidium iodide staining based assay (reference value: 0.45%); type: functional
[38] = test system: U-937; assay: Cell cycle arrest in human U937 cells assessed as accumulation at sub-G1 phase at 0.025 uM measured after 24 hrs by propidium iodide staining based assay (reference value: 0.01%); type: functional; in short: as §2
[39] = test system: U-937; assay: Cell cycle arrest in human U937 cells assessed as accumulation at sub-G1 phase at 0.05 uM measured after 24 hrs by propidium iodide staining based assay (reference value: 0.01%); type: functional; in short: as §2
[40] = test system: U-937; assay: Cell cycle arrest in human U937 cells assessed as accumulation at G1 phase at 0.025 uM measured after 24 hrs by propidium iodide staining based assay (reference value: 41.98%); type: functional; in short: as §2
[41] = test system: U-937; assay: Cell cycle arrest in human U937 cells assessed as accumulation at super-G2 phase at 0.05 uM measured after 24 hrs by propidium iodide staining based assay (reference value: 0.45%); type: functional
[42] = test system: U-937; assay: Induction of apoptosis in human U937 cells assessed as live cells at 0.2 uM measured after 24 hrs by Annexin alexa fluor 488/7AAD staining based flow cytometry (reference value: 98.31%); type: functional
[43] = test system: U-937; assay: Induction of apoptosis in human U937 cells assessed as early apoptotic cells at 0.1 uM measured after 24 hrs by Annexin alexa fluor 488/7AAD staining based flow cytometry (reference value: 1.45%); type: functional
[44] = test system: U-937; assay: Induction of apoptosis in human U937 cells assessed as late apoptotic cells at 0.05 uM measured after 24 hrs by Annexin alexa fluor 488/7AAD staining based flow cytometry (reference value: 0.05%); type: functional
[45] = test system: U-937; assay: Cell cycle arrest in human U937 cells assessed as accumulation at S phase at 0.2 uM measured after 24 hrs by propidium iodide staining based assay (reference value: 45.88%); type: functional; in short: as §2

## C1CCCC(N2CN3c4nonc4N4CN(C5CCCCCCC5)CN5c6nonc6N(C2)C3C45)CCC1 (centres undefined)
[1]
  Activity: Dose-dependent effect
  CC50: 1.37 µM
[2]
  Activity: Dose-dependent effect
  CC50: 0.58 µM
[3]
  Activity: Dose-dependent effect
  CC50: 0.74 µM
[4]
  Activity: Dose-dependent effect
  CC50: 0.62 µM

## C1CCC(N2CN3c4nonc4N4CN(C5CCCC5)CN5c6nonc6N(C2)C3C45)C1 (centres undefined)
[1]
  Activity: Dose-dependent effect
  CC50: 0.98 µM
[2]
  Activity: Dose-dependent effect
  CC50: 0.57 µM
[3]
  Activity: Dose-dependent effect
  CC50: 0.64 µM
[4]
  Activity: Dose-dependent effect
  CC50: 0.51 µM

## C1CCC(N2CN3c4nonc4N4CN(C5CCCCC5)CN5c6nonc6N(C2)C3C45)CC1 (centres undefined)
[1]
  Activity: Dose-dependent effect
  CC50: 1.04 µM
[2]
  Activity: Dose-dependent effect
  CC50: 0.54 µM
[3]
  Activity: Dose-dependent effect
  CC50: 0.59 µM
[4]
  Activity: Dose-dependent effect
  CC50: 0.53 µM

## C1CCCC(N2CN3c4nonc4N4CN(C5CCCCCC5)CN5c6nonc6N(C2)C3C45)CC1 (centres undefined)
[1]
  Activity: Dose-dependent effect
  CC50: 1.21 µM
[2]
  Activity: Dose-dependent effect
  CC50: 0.59 µM
[3]
  Activity: Dose-dependent effect
  CC50: 0.69 µM
[4]
  Activity: Dose-dependent effect
  CC50: 0.57 µM

## C1CC1N1CN2c3nonc3N3CN(C4CC4)CN4c5nonc5N(C1)C2C34 (centres undefined)
[1]
  Activity: Dose-dependent effect
  CC50: 0.42 µM
[2]
  Activity: Dose-dependent effect
  CC50: 0.25 µM
[3]
  Activity: Dose-dependent effect
  CC50: 0.31 µM
[4]
  Activity: Dose-dependent effect
  CC50: 0.27 µM

## C1CC2CC1CC2N1CN2c3nonc3N3CN(C4CC5CCC4C5)CN4c5nonc5N(C1)C2C34 (centres undefined)
[5]
  Activity: 30.09%
[6]
  Activity: 60.65%
[7]
  Activity: 16.54%
[8]
  Activity: 19.35%
[9]
  Activity: 1.91%
[10]
  Activity: 17.74%
[11]
  Activity: 4.11%
[12]
  Activity: Dose-dependent effect
[13]
  Activity: 1.4%
[14]
  Activity: 40.93%
[15]
  Activity: 1.98%
[16]
  Activity: 1.93%
[17]
  Activity: 4.4%
[18]
  Activity: 34.01%
[1]
  Activity: Dose-dependent effect
  CC50: 0.32 µM
[19]
  Activity: 32.87%
[20]
  Activity: 20.66%
[21]
  Activity: 1.28%
[22]
  Activity: 42.25%
[23]
  Activity: 2.83%
[24]
  Activity: 16.73%
[25]
  Activity: 53.07%
[26]
  Activity: 0.94%
[27]
  Activity: 1.38%
[28]
  Activity: 48.65%
[2]
  Activity: Dose-dependent effect
  CC50: 0.11 µM
[29]
  Activity: 3.12%
[30]
  Activity: 3.29%
[31]
  Activity: 41.7%
[32]
  Activity: 1.31%
[33]
  Activity: 10.94%
[34]
  Activity: 71.74%
[35]
  Activity: 10.44%
[3]
  Activity: Dose-dependent effect
  CC50: 0.21 µM
[36]
  Activity: 1.98%
[37]
  Activity: 2.28%
[38]
  Activity: 6.37%
[39]
  Activity: 11.01%
[40]
  Activity: 35.15%
[41]
  Activity: 2.07%
[42]
  Activity: 23.18%
[4]
  Activity: Dose-dependent effect
  CC50: 0.16 µM
[43]
  Activity: 15.52%
[44]
  Activity: 27.01%
[45]
  Activity: 38.89%
